Reference: ChEMBL document CHEMBL1122163, “4-hydroxyquinoline-3-carboxylic acids as inhibitors of cell respiration. 2. Quantitative structure-activity relationship of dehydrogenase enzyme and Ehrlich ascites tumor cell inhibitions” (J Med Chem, 1982)
Activity calls are given as the source filed them. No cut-off for these calls is given here.

Assays:
[1] = test system: L-lactate dehydrogenase, skeletal muscle M4 (Oryctolagus cuniculus); assay: Ability to inhibit skeletal muscle LDH (LDH-M4); Inactive; settings: Muscle tissue
[2] = target: T1, Malate dehydrogenase, cytoplasmic (Sus scrofa) (UniProt P11708); assay: Ability to inhibit cytoplasmic malate dehydrogenase; Inactive
T1 sequence (whole entry): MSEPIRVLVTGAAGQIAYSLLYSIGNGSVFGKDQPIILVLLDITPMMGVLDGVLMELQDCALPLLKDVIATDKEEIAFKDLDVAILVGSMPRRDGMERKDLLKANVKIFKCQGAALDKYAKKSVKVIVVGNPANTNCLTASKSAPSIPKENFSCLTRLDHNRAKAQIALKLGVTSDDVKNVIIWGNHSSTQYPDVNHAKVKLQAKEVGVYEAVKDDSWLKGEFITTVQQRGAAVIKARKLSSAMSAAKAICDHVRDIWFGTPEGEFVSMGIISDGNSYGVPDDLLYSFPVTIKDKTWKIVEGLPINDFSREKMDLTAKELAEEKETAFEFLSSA
In short: (§1)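 Pig heart enzyme (cytoplasmic or mitochondrial form), diluted in 0.05 M Tris pH 7.4 with 1% BSA to give 0.022–0.027 OD/min at 340 nm. Cuvette holds 0.05 M Tris pH 8.4, L-malate, NAD+ and Me2SO ± inhibitor. Equilibrated at 25 °C, then started with enzyme. Five inhibitor concentrations in triplicate; I50 from least-squares dose-response line.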

[3] = target: T2, Malate dehydrogenase, mitochondrial (Sus scrofa) (UniProt P00346); assay: Ability to inhibit mitochondrial malate dehydrogenase; Inactive
T2 sequence (whole entry): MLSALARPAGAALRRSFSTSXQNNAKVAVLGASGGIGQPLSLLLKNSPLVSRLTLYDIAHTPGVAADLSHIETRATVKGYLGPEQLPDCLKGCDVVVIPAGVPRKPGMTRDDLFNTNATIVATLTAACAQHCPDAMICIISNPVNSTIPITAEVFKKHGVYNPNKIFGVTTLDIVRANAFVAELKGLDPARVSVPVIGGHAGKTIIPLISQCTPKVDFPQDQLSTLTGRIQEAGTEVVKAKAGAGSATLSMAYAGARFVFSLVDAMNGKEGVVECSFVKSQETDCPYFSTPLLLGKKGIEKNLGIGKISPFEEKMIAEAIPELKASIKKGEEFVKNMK
In short: as §1

Row | SMILES | pI50 [2] | pI50 [3] | pI50 [1]
1 | O=C(O)c1cnc2cc(OCCOc3ccc(Oc4ccccc4)cc3)ccc2c1O |  |  | inactive
2 | O=C(O)c1cnc2cc(OCCOc3ccc4ccccc4c3)ccc2c1O | inactive |  | inactive
3 | O=C(O)c1cnc2cc(OCCc3ccccc3)ccc2c1O |  |  | inactive
4 | NC(=O)c1ccc2c(O)c(C(=O)O)cnc2c1 |  |  | inactive
5 | O=C(O)c1cnc2cc(F)ccc2c1O |  |  | inactive
6 | O=C(O)c1cnc2cc(OCCc3ccc(F)cc3)ccc2c1O | inactive |  | inactive
7 | O=C(O)c1cnc2cc(OCCOc3ccccc3)ccc2c1O | inactive |  | inactive
8 | O=C(O)c1cnc2cc(OCCc3ccc4ccccc4c3)ccc2c1O |  |  | inactive
9 | O=C(O)c1cnc2cc(OCCc3ccc(Oc4ccccc4)cc3)ccc2c1O |  |  | inactive
10 | O=C(O)c1cnc2cc(OCCOc3ccc(Br)cc3)ccc2c1O | inactive |  | inactive
11 | O=C(O)c1cnc2ccccc2c1O | inactive | inactive | inactive
12 | O=C(O)c1cnc2cc(OCCOc3ccc(F)cc3)ccc2c1O | inactive |  | inactive

More lines, main results first:

Row | pI50 [2] | pI50 [3] | SMILES | pI50 [1]
13 | inactive |  | O=C(O)c1cnc2cc(OCc3ccc4ccccc4c3)ccc2c1O | inactive
14 | inactive |  | O=C(O)c1cnc2cc(OCc3ccc(F)cc3)ccc2c1O | inactive
15 | inactive |  | O=C(O)c1cnc2cc(OCc3c(Cl)c(Cl)c(Cl)c(Cl)c3Cl)ccc2c1O | inactive
16 | inactive | inactive | COc1ccc2c(O)c(C(=O)O)cnc2c1 | inactive
17 | inactive |  | O=C(O)c1cnc2cc(OCc3ccccc3)ccc2c1O | inactive
18 | inactive |  | O=C(O)c1cnc2cc(OCc3ccc(Br)cc3)ccc2c1O | inactive
19 | inactive |  | O=C(O)c1cnc2cc(OCc3cccc4ccccc34)ccc2c1O | inactive
20 | inactive |  | O=C(O)c1cnc2cc(OCc3ccc(Cl)c(Cl)c3)ccc2c1O | inactive
